ChEMBL document CHEMBL4376893, “Identification of Psychoplastogenic N,N-Dimethylaminoisotryptamine (isoDMT) Analogues through Structure-Activity Relationship Studies” (2020)
Calls of active or inactive are those of the source. The calls are words filed in the database; no cut-off is given here.

What was measured:
Cortical neurone [1] = assay: Induction of dendritogenesis in Sprague-Dawley rat cortical neurons assessed as dendritic arbor complexity at 10 uM after 1 hr supplemented with fresh neurobasal medium measured after 71 hrs by Alexa Fluor 488 dye based imaging analysis; type: functional, cell-based
Method in brief: (§1)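 Cortical neurons from timed-pregnant Sprague Dawley rats, about 15,000 cells/well in B27 Neurobasal. On DIV3, dosed 1 h at 0.1% DMSO (10 μM standard; 10 pM–10 μM in concentration-response runs), then medium replaced and grown 71 h. PFA-fixed, MAP2 immunostained with Alexa Fluor 488 secondary, 20x imaging. Blinded Sholl analysis, Nmax = maximum crossings; ≥6 wells over 2 plates from independent dams.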

Mus musculus [2] = assay: Induction of head-twitch response in iv dosed C57BL/6J mouse assessed as reduction in hallucinogenic potential measured after 20 mins; type: functional, organism-based
Danio rerio = species: Danio rerio; assay: Induction of acute behavioural changes in wild type zebrafish Singapore at 7 days post-fertilization stage after 1 hr by imaging analysis; type: functional
Method in brief: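 Wild-type Singapore larvae at 7 dpf, 8 per well in 300 μL egg water, rested 1 h at RT. DMSO stocks added (0.4% DMSO), then 1 h RT incubation. After 5 min dark acclimation, a 17-min acoustic/visual stimulus battery was run under IR video. Locomotion was taken as changed pixels. Random-forest out-of-bag accuracy versus vehicle wells was used, n = 21 wells.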

Cortical neurone [3] = assay: Induction of dendritogenesis in Sprague-Dawley rat cortical neurons assessed as increase in dendritic arbor complex at 1 nM after 1 hr supplemented with fresh neurobasal medium measured after 71 hrs by Alexa Fluor 488 dye based imaging analysis; type: functional, cell-based; method in brief: as §1
[4] = biological target: 5-hydroxytryptamine receptor 2A (Rattus norvegicus) (UniProt P14842); settings: Sprague-Dawley, 1 uM
Sequence of 5-hydroxytryptamine receptor 2A (Rattus norvegicus) (P14842 whole entry): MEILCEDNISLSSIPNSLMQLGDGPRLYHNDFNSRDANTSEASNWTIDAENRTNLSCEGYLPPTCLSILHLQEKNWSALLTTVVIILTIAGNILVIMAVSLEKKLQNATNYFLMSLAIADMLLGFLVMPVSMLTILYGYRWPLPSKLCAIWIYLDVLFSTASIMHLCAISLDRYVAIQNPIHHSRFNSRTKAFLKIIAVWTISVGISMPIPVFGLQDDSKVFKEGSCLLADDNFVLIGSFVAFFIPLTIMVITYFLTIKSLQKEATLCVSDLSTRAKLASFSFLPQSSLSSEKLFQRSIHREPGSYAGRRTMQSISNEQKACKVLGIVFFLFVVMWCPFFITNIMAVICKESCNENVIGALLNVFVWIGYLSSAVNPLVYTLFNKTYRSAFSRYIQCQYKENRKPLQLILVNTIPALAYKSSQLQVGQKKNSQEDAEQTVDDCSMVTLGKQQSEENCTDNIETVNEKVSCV

Mus musculus [5] = assay: Induction of head-twitch response in C57BL/6J mouse assessed as reduction in hallucinogenic potential at 1 to 50 mg/kg, iv measured after 20 mins; type: functional, organism-based

`CC(C)CCn1ccc2ccccc21` was tested, and the Activity (Cortical neurone [1]) was “inactive”.
`COc1cccc2c1ccn2CCN(C)C` was tested, and the Activity (Cortical neurone [1]) was “inactive”.
`CN(C)CCn1ccc2cc(F)ccc21` was tested, and the Activity (Cortical neurone [1]) was “Active”.
With `CN(C)CCn1ccc2ccc(OCc3ccccc3)cc21` the Activity (Cortical neurone [1]) was “Active”.
For `CN(C)CCn1ccc2cc(OCc3ccccc3)ccc21`, the Activity (Cortical neurone [1]) was “Active”.
For `CN(C)C(=O)Cn1ccc2ccccc21`, the Activity (Cortical neurone [1]) was “inactive”.
`COc1ccc2[nH]cc(CCN(C)C)c2c1` [MEBUFOTENIN] was tested, and the Activity (Mus musculus [2]) was “Dose-dependent effect”, the Activity (Danio rerio) was “Dose-dependent effect” and the ECmax (Danio rerio) was 200 µM. The Activity (Cortical neurone [3]) was “Active” and the inhibition [4] was “Active”.
With `CN(C)CCn1ccc2ccccc21` the Activity (Cortical neurone [1]) was “Active”.
In the case of `CN(C)CCc1cn(C)c2ccccc12`, the Activity (Cortical neurone [1]) is reported as “Active”.
`CN(C)CCn1cccc1` was tested, and the Activity (Cortical neurone [1]) was “Active”.
`COc1ccc2c(ccn2CCN(C)C)c1.O=C(O)/C=C/C(=O)O` was tested, and the Activity (Mus musculus [5]) was “inactive”, the Activity (Danio rerio) was “Dose-dependent effect” and the ECmax (Danio rerio) was 200 µM. For the same molecule, the Activity (Cortical neurone [1]) was “Active”.
With `CN(C)CCn1ccc2cccc(F)c21` the Activity (Cortical neurone [1]) was “Active”.
In the case of `CN(C)CCn1c2ccccc2c2ccccc21`, the Activity (Cortical neurone [1]) is reported as “Active”.
For `CN(C)CCn1ccc2c(F)cccc21`, the Activity (Cortical neurone [1]) was “inactive”.
`COc1cccc2ccn(CCN(C)C)c12` was tested, and the Activity (Cortical neurone [1]) was “Active”.
For `CNC1(c2ccccc2Cl)CCCCC1=O` (stereo unspecified), the Activity (Cortical neurone [3]) was “Active”.
In the case of `CN(C)CCc1c[nH]c2ccccc12`, the Activity (Cortical neurone [3]) is reported as “Active” and the Activity (Cortical neurone [1]) is reported as “Active”.
`CN(C)CCn1ccc2cccc(OCc3ccccc3)c21` was tested, and the Activity (Cortical neurone [1]) was “Active”.
`CN(C)CCn1ccc2ccc(F)cc21` was tested, and the Activity (Cortical neurone [1]) was “Active”.
In the case of `COc1ccc2ccn(CCN(C)C)c2c1`, the Activity (Mus musculus [5]) is reported as “Active”, the Activity (Danio rerio) is reported as “Dose-dependent effect” and the ECmax (Danio rerio) is reported as 200 µM. The Activity (Cortical neurone [1]) was “Active”.
In the case of `COc1ccc2c(CCN(C)C)c[nH]c2c1`, the Activity (Mus musculus [5]) is reported as “inactive”, the Activity (Danio rerio) is reported as “Dose-dependent effect” and the ECmax (Danio rerio) is reported as 200 µM.
With `CN(C)CCn1ccc2c(OCc3ccccc3)cccc21` the Activity (Cortical neurone [1]) was “inactive”.
For `CN(C)CCn1cnc2ccccc21`, the Activity (Cortical neurone [1]) was “Active”.
